From ChEMBL document CHEMBL1148253, “Structure-activity requirements for the antiproliferative effect of troglitazone derivatives mediated by depletion of intracellular calcium” (Bioorg Med Chem Lett, 2004)
Active and inactive are the calls of the source. The calls are words filed in the database; no cut-off is given here.

Legend:
[1] = Partition coefficient (logP); assay type: physicochemical; settings: octanol/water
PC-12 [2] = test: Tested for the intracellular Ca+2 release in PC12 cells; - = No release; assay type: functional, cell-based; settings: Rattus norvegicus
Outline: (§1)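 Fluo-4-loaded cells treated with drug at 80 μM for 10 min and monitored for Ca2+ release from intracellular stores. Clotrimazole is the positive control. Scored +, ± or −.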

PC-12 [3] = test: Phosphorylation of eukaryotic initiation factor 2 alpha (eIF2alpha) in PC12 cells, - = No phosphorylation; assay type: functional, cell-based; settings: Rattus norvegicus
Outline: (§2)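 Cells treated with drug at 15 μM for 2 h. Extracts western blotted with anti-phospho-Ser51 eIF2α antibody. Tro is the positive control and DMSO the negative control. Scored +, ± or −.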

PC-12 [4] = test: Concentration required for 50% inhibition of cell proliferation in PC12 cells using sulforhodamine B assay; assay type: functional, cell-based; settings: Rattus norvegicus
Outline: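 Sulforhodamine B proliferation assay; cells exposed to drug for 5 days across 0.5 to 100 μM. IC50 is the concentration giving 50% inhibition of proliferation.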

PC-12 [5] = test: Phosphorylation of eukaryotic initiation factor 2 alpha (eIF2alpha) in PC12 cells, + = Phosphorylation; assay type: functional, cell-based; settings: Rattus norvegicus; outline: as §2
PC-12 [6] = test: Tested for the intracellular Ca+2 release in PC12 cells; + = Release; assay type: functional, cell-based; settings: Rattus norvegicus; outline: as §1
PC-12 [7] = test: Phosphorylation of eukaryotic initiation factor 2 alpha (eIF2alpha) in PC12 cells, +/- = Insignificant phosphorylation; assay type: functional, cell-based; settings: Rattus norvegicus; outline: as §2
PC-12 [8] = test: Tested for the intracellular Ca+2 release in PC12 cells; +/- = Insignificant release; assay type: functional, cell-based; settings: Rattus norvegicus; outline: as §1

logP ([1]; read-out: logP)	logP [1]	SMILES	Activity (PC-12 [2])	Activity (PC-12 [3])	IC50 (PC-12 [4])	Activity (PC-12 [5])	Activity (PC-12 [6])	Activity (PC-12 [7])	Activity (PC-12 [8])
1.99		O=C1NC(=O)C(Cc2ccccc2)S1 (stereo unspecified)	Not toxic	Not toxic	> 100 µM				
2.26		O=C1NC(=O)C(Cc2ccc(OCC3CC3)cc2)S1 (stereo unspecified)	Not toxic	Not toxic	> 100 µM				
3.49		CCC(C)(C)Oc1ccc(/C=C2\SC(=O)NC2=O)cc1			15 µM	Phosphorylation	Phosphorylation		
3.76		CCC(C)(C)Oc1ccc(CC2SC(=O)NC2=O)cc1 (stereo unspecified)			23 µM	Phosphorylation	Phosphorylation		
3.94		O=C1NC(=O)C(Cc2ccc(OCC3CCCCC3)cc2)S1 (stereo unspecified)			26 µM		Release	+/-	
1.05		O=C1NC(=O)/C(=C/c2ccc(O)cc2)S1	Not toxic	Not toxic	20 µM				
		O=C1N=C(O)S/C1=C\c1ccc(OCc2ccccc2)cc1	Not toxic	Not toxic	15 µM				
3.36		CC(C)COc1ccc(CC2SC(=O)NC2=O)cc1 (stereo unspecified)		Not toxic	25 µM		Release		
3.66		O=C1N=C(O)S/C1=C\c1ccc(OCC2CCCCC2)cc1			14 µM	Phosphorylation	Phosphorylation		
2.69		CCCOc1ccc(/C=C2\SC(=O)NC2=O)cc1			7 µM			+/-	+/-
2.29		O=C1NC(=O)C(Cc2ccc(OCC3CCCCO3)cc2)S1 (stereo unspecified)	Not toxic	Not toxic	> 100 µM				
3.21		O=C1NC(=O)/C(=C/c2ccc(OCC3CCCC3)cc2)S1							
2.43		CCOc1ccc(CC2SC(=O)NC2=O)cc1 (stereo unspecified)	Not toxic		> 100 µM			+/-	
3.09		CC(C)COc1ccc(/C=C2\SC(=O)NC2=O)cc1	Not toxic		16 µM			+/-	
3.67		O=C1NC(=O)C(Cc2ccc(OCc3ccccc3)cc2)S1 (stereo unspecified)	Not toxic	Not toxic	> 100 µM				
1.71		O=C1NC(=O)/C(=C/c2ccccc2)S1	Not toxic	Not toxic	> 100 µM				

logP ([1]; read-out: logP)	logP [1]	SMILES	Activity (PC-12 [2])	Activity (PC-12 [3])	IC50 (PC-12 [4])	Activity (PC-12 [5])	Activity (PC-12 [6])	Activity (PC-12 [7])	Activity (PC-12 [8])
3.38		O=C1NC(=O)C(Cc2ccc(OCC3CCCC3)cc2)S1 (stereo unspecified)			25 µM	Phosphorylation	Phosphorylation		
2.54		O=C1NC(=O)/C(=C/c2ccc(OCC3CCC3)cc2)S1			13 µM	Phosphorylation	Phosphorylation		
1.32		O=C1NC(=O)C(Cc2ccc(O)cc2)S1 (stereo unspecified) [GLITAZONE]	Not toxic		> 100 µM			+/-	
3.4		O=C1NC(=O)/C(=C/c2ccc(OCc3ccccc3)cc2)S1							
1.91		COc1ccc(CC2SC(=O)NC2=O)cc1 (stereo unspecified)	Not toxic	Not toxic	> 100 µM				
5.31		Cc1c(C)c2c(c(C)c1O)CCC(C)(COc1ccc(/C=C3/SC(=O)NC3=O)cc1)O2 (stereo unspecified)			5 µM	Phosphorylation	Phosphorylation		
2.96		CCCOc1ccc(CC2SC(=O)NC2=O)cc1 (stereo unspecified)	Not toxic		45 µM			+/-	
		O=C1N=C(O)S/C1=C\c1ccc(OCC2CCCC2)cc1			10 µM	Phosphorylation	Phosphorylation		
2.02		O=C1N=C(O)S/C1=C\c1ccc(OCC2CCCCO2)cc1 (stereo unspecified)			22 µM	Phosphorylation	Phosphorylation		
2.81		O=C1NC(=O)C(Cc2ccc(OCC3CCC3)cc2)S1 (stereo unspecified)		Not toxic	> 100 µM		Release		
1.63		COc1ccc(/C=C2\SC(=O)NC2=O)cc1	Not toxic	Not toxic	23 µM				
4.46		Cc1c(C)c2c(c(C)c1O)CCC(C)(COc1ccc(CC3SC(=O)NC3=O)cc1)O2 (stereo unspecified) [TROGLITAZONE]			15 µM	Active	Active		
2.16		CCOc1ccc(/C=C2\SC(=O)NC2=O)cc1	Not toxic		27 µM			+/-	
1.99		O=C1NC(=O)/C(=C/c2ccc(OCC3CC3)cc2)S1	Not toxic		23 µM			+/-	
	5.07	CC1(COc2ccc(CC3SC(=O)NC3=O)cc2)CCCCC1 (stereo unspecified) [CIGLITAZONE]			20 µM	Active	Active		
